Measured values from ChEMBL document CHEMBL1149287, “Synthetic bryostatin analogues activate the RasGRP1 signaling pathway” (J Med Chem, 2004).
The source made the active and inactive calls. No cut-off for these calls is given here.

Legend:
Thymocyte [1] = experiment: Activation of ERK in wild type mouse thymocytes at 100 nM; type: functional, cell-based
Summary of the method: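 Wild-type mouse thymocytes (RPMI 1640, 10% FBS) exposed 10 min to DAG analogue at 100, 10 or 1 nM, then lysed; phospho-Erk p44/p42 detected by immunoblot.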

Rat2 [2] = experiment: Induction of increase in Ras-GTP level in Rat2 cells expressing human […] at 100 nM; type: functional, cell-based
Summary of the method: (§1)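 Rat2 fibroblasts (DMEM, 10% FBS) stably carrying retroviral pBabePuro, empty or with human RasGRP1 cDNA, exposed 10 min to 100 nM DAG analogue or DMSO vehicle. Ras-GTP measured by Ras-binding-domain pulldown with pan-Ras immunoblot; phospho-Erk p44/p42 and total Ras by immunoblot.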

Rat2 [3] = experiment: Accumulation of Ras-GTP level in Rat2 cells expressing empty pBabePuro vector; type: functional, cell-based; details: Rattus norvegicus; summary of the method: as §1
Lymphocyte [4] = experiment: Induction of T cell activation marker CD69 expression in concanavalin-A activated CD8+ mouse spleen lymphocytes; type: functional, tissue-based
[5] = molecular target: T1, RAS guanyl-releasing protein 1 (Homo sapiens) (UniProt O95267); experiment: Induction of translocation of RasGRP1 to plasma membrane in HEK293 cells; type: cell-based
T1 sequence (whole entry): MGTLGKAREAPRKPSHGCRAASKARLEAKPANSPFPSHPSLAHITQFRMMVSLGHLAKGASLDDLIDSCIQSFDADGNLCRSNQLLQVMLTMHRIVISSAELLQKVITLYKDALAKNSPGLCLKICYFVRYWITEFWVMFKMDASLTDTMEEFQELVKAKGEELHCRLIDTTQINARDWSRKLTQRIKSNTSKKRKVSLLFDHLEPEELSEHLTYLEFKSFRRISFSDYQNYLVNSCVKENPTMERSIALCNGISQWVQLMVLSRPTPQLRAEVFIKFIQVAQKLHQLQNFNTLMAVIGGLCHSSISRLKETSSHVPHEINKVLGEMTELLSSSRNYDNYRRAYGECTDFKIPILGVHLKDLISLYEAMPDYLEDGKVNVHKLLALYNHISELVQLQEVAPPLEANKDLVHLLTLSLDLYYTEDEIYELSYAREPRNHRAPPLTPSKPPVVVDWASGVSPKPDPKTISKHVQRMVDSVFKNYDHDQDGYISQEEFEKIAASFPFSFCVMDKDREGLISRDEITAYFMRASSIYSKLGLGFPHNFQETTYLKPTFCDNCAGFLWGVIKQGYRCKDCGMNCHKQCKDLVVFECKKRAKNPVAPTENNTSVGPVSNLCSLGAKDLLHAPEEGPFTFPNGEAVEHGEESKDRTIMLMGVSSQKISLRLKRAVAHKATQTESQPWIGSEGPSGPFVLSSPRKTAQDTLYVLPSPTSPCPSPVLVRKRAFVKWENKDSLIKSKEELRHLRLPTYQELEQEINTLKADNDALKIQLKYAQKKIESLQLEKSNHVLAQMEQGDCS
Summary of the method: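 HEK-293 cells on glass coverslips transfected with 5 μg pEF-GFP-RasGRP1 (or pEF-GFP), after 48 h given 100 nM DAG analogue or DMSO for 10 min at 37 °C, fixed in 4% paraformaldehyde; GFP location imaged by confocal microscopy, at least five 0.45 μm slices per cell.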

Thymocyte [6] = experiment: Activation of ERK in knockout mouse RasGRP1- mutant thymocytes; type: functional, cell-based
Summary of the method: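 Thymocytes isolated in RPMI 1640 with 10% FBS from young wild-type or RasGRP1 knockout mice, given DMSO or DAG analogue for 10 min, then lysed and immunoblotted for phospho-Erk p44/p42.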

Jurkat = experiment: Induction of T cell activation marker CD69 expression in Jurkat T cells at 100 nM; type: functional, cell-based; details: Homo sapiens
Summary of the method: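 Jurkat T cells kept in RPMI with 10% FBS, incubated overnight with 100 nM DAG analogue or DMSO, fixed in 2% paraformaldehyde, stained with PE-anti-CD69, surface CD69 read by FACS.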

PBL = experiment: Induction of T cell activation marker CD69 expression in PBL cells; type: functional, cell-based; details: Homo sapiens
Summary of the method: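 Human peripheral blood lymphocytes from a healthy donor, isolated on Ficoll-hypaque, treated immediately overnight in RPMI with 100 nM DAG analogue or DMSO; fixed in 2% paraformaldehyde, co-stained for CD4 (FITC) and CD69 (PE), analysed by flow cytometry.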

Lymphocyte [7] = experiment: Induction of T cell activation marker CD69 expression in concanavalin-A activated CD4+ mouse spleen lymphocytes; type: functional, tissue-based

Compound	Activity (Thymocyte [1])	Activity (Rat2 [2])	Activity (Rat2 [3])	Activity (Lymphocyte [4])	Activity [5]	Activity (Thymocyte [6])	Activity (Jurkat)	Activity (PBL)	Activity (Lymphocyte [7])
CCCCCCCC(=O)O[C@H]1/C(=C/C(=O)OC)CC2C[C@H]([C@@H](CC)OC)OC(=O)C[C@H](O)C[C@@H]3CCC[C@H](C[C@H]4CCO[C@H](/C=C/C(C)(C)[C@]1(O)O2)O4)O3	Active	Active	inactive	Active	Active	inactive	Active	Active	Active
CCCCCCCC(=O)O[C@H]1/C(=C/C(=O)OC)CC2C[C@H]([C@H](O)CC)OC(=O)C[C@H](O)C[C@@H]3CCC[C@H](C[C@H]4CCO[C@H](/C=C/C(C)(C)[C@]1(O)O2)O4)O3	Active	Active	inactive	Active	Active	inactive	Active	Active	Active
CCCCCCCCCCCCCC(=O)O[C@@H]1[C@@H](C)[C@@]2(O)[C@@H](C=C(CO)C[C@]3(O)C(=O)C(C)=C[C@@H]23)[C@@H]2C(C)(C)[C@]12OC(C)=O	Active	Active	inactive	Active	Active	inactive	Active	Active	Active
